Source: publication PMC10692396 (Acta Pharmaceutica Sinica. B, 2023)

What was measured:
[1] = tested on: intracranial glioma tumor U87MG; experiment: Intracranial U87MG-luc tumor model in nude mice; type: in vivo; conditions: for median survival time: control 41 days
[2] = tested on: U251 GBM xenograft tumors; experiment: U251 subcutaneous xenograft in nude mice; type: in vivo; conditions: for expression of angiogenic markers CD31 and CD105: U251 tumor tissues; for expression of angiogenic markers CD31 and CD105 / expression of M2 phenotype macrophage marker(s) (CD206): IHC; for expression of M2 phenotype macrophage marker(s) (CD206): tumor tissue; for tumor volume reduced: U251 xenograft
[3] = tested on: M2 markers CD206 and ARG1 in BMDM cells; experiment: In vitro differentiation of BMDMs; type: cell-based, mouse; conditions: BMDM stimulated with CSF1, IL4, IL13; compound 100 nmol/L, 48 h
Summary of the method: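 Mouse BMDMs were seeded at 2.5 × 10^6/well and grown 7 days in 10 ng/mL CSF1. CD206 and ARG1 were measured by flow cytometry. Three independent experiments, t-test.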

[4] = tested on: phosphorylation of CSF1R; experiment: Western blot of CSF1R signaling in BMDM; type: cell-based, mouse; conditions: BMDM cells, CSF1 stimulation
Summary of the method: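 Fresh mouse BMDMs (2.5 × 10^6/well) were grown 7 days with 10 ng/mL CSF1, with a medium change at day 3. Cells were serum-starved 6 h, given test compound for 2 h, then stimulated with 50 ng/mL CSF1 for 15 min. BCA-normalized SDS lysates were blotted for p-CSF1R, CSF1R, p-AKT and AKT. Densitometry was normalized to tubulin across three independent repeats.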

[5] = target: PDGFRα (V561D) (Homo sapiens, UniProt P16234, V561D); experiment: ELISA kinase assay; type: biochemical
[6] = target: CSF1R (Homo sapiens, UniProt P07333); experiment: Surface plasmon resonance; type: binding; conditions: Biacore 8K, protein immobilized on CM5 chip
Summary of the method: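 Human CSF1R was directly immobilized on a CM5 chip (Biacore 8K), with test compound as analyte. Multi-cycle kinetics used 180 s injection and 180 s dissociation.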

[7] = tested on: DBT mouse glioma; experiment: DBT subcutaneous model in immunocompetent mice; type: in vivo, BALB/c mice; conditions: 10 mg/kg twice daily
Summary of the method: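 BALB/c mice received 5 × 10^6 DBT cells in 200 μL PBS s.c. in the right flank. At about 120 mm3 they were randomized to control or 10 mg/kg (n = 6/group), dosed orally twice daily. Tumor size and body weight were measured three times weekly, and growth was expressed as RTV, mean ± SEM. CD8 was stained by IHC and scored by the multiplicative quick score method.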

[8] = tested on: phosphorylation of RET in tumor tissue; experiment: RET phosphorylation in tumor tissue; type: in vivo; conditions: data not shown
[9] = target: VEGFR-3 (Homo sapiens, UniProt P35916); experiment: ELISA kinase assay; type: biochemical
[10] = target: c-Kit (D816H) (Homo sapiens, UniProt P10721, D816H); experiment: ELISA kinase assay; type: biochemical
[11] = target: c-Kit (Homo sapiens, UniProt P10721); experiment: ELISA kinase assay; type: biochemical
[12] = tested on: cells with high expression of Aurora-B; experiment: Cytotoxicity in Aurora-B high cells; type: cell-based; conditions: data not shown
[13] = tested on: glioma cell lines; experiment: Cell viability; type: cell-based; conditions: read-out: IC50 against glioma cell lines
Summary of the method: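 GL261, DBT, D283, U87MG and U251 cells were plated, left overnight, then given a range of test compound concentrations for 72 h at 37 °C, 5% CO2. Growth was read by CCK-8. D283 was grown in MEM with 10% FBS, 1% NEAA and 1% NaP. Lines were STR-authenticated.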

[14] = tested on: recurrent high-grade glioma; experiment: First-in-human phase I trial; type: in vivo, patients
[15] = tested on: neovascularization in chick embryos; experiment: Chicken chorioallantoic membrane; type: in vivo; conditions: CAM assay, 48 h
Summary of the method: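 Fertilized eggs were incubated 7 days at 37 °C, 50% humidity. Suction at the broad end made a false air sac, and a 1 cm2 shell window was opened. Glass coverslips (0.5 cm × 0.5 cm) soaked in test compound or vehicle were laid between preexisting vessels, followed by a further 48 h incubation. Neovascular zones beside the coverslips were photographed under a stereomicroscope.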

[16] = target: VEGFR-1 (Homo sapiens, UniProt P17948); experiment: ELISA kinase assay; type: biochemical
[17] = Pharmacokinetics and brain distribution; type: in vivo, CD-1 mice; conditions: male, CD-1, mouse, po, 10 mg/kg
Summary of the method: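 Thirty male CD-1 mice were split into six groups, one per sampling time (0.5, 1, 2, 4, 8, 24 h), after a single oral 10 mg/kg dose. Plasma was taken from retro-orbital blood. Brains were collected after intracardial perfusion, rinsed in saline, blotted, weighed and homogenized in MeOH-ACN (1/1, 5 mL/g tissue).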

[18] = tested on: mouse glioma GL261-luc; experiment: Intracranial GL261-luc model in immunocompetent mice; type: in vivo, C57BL/6 mice
Summary of the method: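 Male C57BL/6 mice aged 4–6 weeks received 2 × 10^5 GL261-luc cells intracranially into the right frontal lobe. About 5 days after inoculation, mice were randomized by IVIS bioluminescence. Brain signal was then imaged once or twice weekly.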

[19] = tested on: DBT mouse glioma; experiment: DBT model, combination with anti-PD-1; type: in vivo, BALB/c mice; conditions: SYHA1813 5 mg/kg p.o. twice daily, anti-PD-1 200 μg i.p. twice a week, or both
[20] = tested on: HUVEC; experiment: VEGF-stimulated cell viability; type: cell-based; conditions: Homo sapiens, 72 h, read-out: IC50 HUVEC cell viability
[21] = tested on: D283 medulloblastoma xenograft; experiment: D283 subcutaneous xenograft in NOD-SCID mice; type: in vivo; conditions: oral, 14 days
Summary of the method: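 D283 cells (5 × 106 in 200 μL, half Matrigel) were injected s.c. into the right flank of NOD-SCID mice. Mice were randomized at about 120 mm3 (n = 9/group) and dosed orally twice daily. Tumor size (caliper) and body weight were taken three times weekly. Mice were euthanized after 14 days of dosing and tumors weighed.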

[22] = tested on: panel of 328 kinases; experiment: Kinase profiling, whole panel; type: biochemical, human; conditions: 0.1 μmol/L SYHA1813
[23] = tested on: tube formation of HUVECs; experiment: Tube formation assay; type: cell-based, Human; conditions: VEGF 100 ng/mL, 8 h, concentration-dependent
Summary of the method: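 HUVECs were starved 24 h, then seeded at 20,000 cells/well on growth-factor-reduced Matrigel. Graded test compound concentrations and VEGF (final 100 ng/mL) were added for 8 h. Tubes were photographed through a stereoscope at 4×.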

CSF1R, sequence (P07333 20-972): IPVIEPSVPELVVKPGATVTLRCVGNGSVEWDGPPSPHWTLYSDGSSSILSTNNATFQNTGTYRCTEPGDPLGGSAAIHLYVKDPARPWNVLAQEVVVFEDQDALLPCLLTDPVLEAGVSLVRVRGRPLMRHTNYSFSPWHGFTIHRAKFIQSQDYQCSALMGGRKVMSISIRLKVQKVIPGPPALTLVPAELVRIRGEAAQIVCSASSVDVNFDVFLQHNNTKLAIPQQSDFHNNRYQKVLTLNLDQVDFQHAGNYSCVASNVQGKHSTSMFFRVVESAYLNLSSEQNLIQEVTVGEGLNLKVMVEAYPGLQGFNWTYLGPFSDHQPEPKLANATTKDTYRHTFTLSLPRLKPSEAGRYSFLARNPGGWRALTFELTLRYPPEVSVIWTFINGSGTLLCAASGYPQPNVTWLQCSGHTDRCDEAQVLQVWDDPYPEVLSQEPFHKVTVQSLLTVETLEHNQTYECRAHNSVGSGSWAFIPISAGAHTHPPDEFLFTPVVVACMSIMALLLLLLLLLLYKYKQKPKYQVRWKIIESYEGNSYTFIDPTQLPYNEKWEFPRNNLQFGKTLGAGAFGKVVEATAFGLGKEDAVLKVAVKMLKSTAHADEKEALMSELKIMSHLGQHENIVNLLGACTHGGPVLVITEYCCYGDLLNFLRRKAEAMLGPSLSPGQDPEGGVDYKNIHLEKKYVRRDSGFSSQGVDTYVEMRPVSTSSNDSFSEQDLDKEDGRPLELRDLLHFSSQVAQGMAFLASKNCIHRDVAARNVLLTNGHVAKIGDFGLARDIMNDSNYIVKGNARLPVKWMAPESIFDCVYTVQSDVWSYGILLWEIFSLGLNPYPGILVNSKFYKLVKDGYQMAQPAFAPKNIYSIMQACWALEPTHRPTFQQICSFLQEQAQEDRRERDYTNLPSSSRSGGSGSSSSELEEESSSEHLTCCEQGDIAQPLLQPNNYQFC
c-Kit, sequence (P10721 26-976): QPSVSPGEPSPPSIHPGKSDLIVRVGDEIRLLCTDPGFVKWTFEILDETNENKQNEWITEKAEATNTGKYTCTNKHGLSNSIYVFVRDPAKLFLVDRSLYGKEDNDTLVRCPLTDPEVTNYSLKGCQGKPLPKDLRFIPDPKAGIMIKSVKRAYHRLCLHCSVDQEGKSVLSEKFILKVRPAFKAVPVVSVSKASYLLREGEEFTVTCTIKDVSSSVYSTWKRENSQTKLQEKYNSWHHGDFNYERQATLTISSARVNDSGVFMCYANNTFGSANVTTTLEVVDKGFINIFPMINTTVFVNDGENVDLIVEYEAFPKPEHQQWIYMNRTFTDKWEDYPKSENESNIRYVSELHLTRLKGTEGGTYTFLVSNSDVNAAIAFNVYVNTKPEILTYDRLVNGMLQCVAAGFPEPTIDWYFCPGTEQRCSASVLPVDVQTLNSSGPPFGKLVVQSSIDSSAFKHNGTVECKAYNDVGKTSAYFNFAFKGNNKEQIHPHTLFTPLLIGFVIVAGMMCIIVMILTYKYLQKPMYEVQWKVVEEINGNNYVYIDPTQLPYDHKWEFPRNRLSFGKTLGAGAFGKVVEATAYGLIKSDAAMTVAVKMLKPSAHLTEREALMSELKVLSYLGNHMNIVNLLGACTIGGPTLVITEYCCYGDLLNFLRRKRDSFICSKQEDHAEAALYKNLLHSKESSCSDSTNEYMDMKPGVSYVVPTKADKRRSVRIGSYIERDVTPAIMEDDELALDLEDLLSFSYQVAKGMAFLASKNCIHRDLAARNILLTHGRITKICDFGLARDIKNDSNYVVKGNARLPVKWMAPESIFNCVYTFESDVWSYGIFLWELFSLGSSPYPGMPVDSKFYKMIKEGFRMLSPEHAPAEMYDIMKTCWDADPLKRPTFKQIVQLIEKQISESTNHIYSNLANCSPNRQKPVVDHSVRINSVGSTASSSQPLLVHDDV
VEGFR-1, sequence (P17948 27-1338): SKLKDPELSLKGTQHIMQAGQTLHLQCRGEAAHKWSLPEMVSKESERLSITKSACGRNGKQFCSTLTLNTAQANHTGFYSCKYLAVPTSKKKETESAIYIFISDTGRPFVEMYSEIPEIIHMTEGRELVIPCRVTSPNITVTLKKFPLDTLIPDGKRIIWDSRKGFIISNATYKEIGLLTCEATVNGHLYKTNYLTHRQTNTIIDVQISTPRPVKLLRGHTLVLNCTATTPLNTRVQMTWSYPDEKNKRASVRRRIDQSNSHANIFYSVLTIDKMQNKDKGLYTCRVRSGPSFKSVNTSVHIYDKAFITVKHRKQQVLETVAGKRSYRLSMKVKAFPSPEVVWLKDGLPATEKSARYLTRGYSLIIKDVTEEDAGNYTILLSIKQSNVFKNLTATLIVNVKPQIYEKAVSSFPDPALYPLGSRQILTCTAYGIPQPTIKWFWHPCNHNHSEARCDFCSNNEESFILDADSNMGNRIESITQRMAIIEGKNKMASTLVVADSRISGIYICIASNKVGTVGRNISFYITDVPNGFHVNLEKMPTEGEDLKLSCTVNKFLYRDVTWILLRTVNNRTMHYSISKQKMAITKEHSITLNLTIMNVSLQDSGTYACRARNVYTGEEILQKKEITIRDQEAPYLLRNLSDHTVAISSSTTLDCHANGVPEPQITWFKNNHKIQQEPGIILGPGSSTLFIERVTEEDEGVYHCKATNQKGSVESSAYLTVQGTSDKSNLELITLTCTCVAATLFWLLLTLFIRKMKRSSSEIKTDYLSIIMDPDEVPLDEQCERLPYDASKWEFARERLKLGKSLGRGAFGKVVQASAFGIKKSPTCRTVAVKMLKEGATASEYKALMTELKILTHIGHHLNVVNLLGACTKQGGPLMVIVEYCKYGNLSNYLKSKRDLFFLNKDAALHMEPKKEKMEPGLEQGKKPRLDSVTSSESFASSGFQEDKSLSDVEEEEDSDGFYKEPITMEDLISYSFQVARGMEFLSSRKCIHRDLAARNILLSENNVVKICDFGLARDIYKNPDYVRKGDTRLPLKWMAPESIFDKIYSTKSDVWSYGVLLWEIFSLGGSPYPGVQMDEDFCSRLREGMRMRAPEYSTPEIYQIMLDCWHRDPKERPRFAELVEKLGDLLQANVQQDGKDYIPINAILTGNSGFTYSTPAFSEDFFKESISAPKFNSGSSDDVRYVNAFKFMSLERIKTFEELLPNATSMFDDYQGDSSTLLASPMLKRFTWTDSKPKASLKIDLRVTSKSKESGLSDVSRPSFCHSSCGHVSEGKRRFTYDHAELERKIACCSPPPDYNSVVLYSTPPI
VEGFR-3, sequence (P35916 25-1363): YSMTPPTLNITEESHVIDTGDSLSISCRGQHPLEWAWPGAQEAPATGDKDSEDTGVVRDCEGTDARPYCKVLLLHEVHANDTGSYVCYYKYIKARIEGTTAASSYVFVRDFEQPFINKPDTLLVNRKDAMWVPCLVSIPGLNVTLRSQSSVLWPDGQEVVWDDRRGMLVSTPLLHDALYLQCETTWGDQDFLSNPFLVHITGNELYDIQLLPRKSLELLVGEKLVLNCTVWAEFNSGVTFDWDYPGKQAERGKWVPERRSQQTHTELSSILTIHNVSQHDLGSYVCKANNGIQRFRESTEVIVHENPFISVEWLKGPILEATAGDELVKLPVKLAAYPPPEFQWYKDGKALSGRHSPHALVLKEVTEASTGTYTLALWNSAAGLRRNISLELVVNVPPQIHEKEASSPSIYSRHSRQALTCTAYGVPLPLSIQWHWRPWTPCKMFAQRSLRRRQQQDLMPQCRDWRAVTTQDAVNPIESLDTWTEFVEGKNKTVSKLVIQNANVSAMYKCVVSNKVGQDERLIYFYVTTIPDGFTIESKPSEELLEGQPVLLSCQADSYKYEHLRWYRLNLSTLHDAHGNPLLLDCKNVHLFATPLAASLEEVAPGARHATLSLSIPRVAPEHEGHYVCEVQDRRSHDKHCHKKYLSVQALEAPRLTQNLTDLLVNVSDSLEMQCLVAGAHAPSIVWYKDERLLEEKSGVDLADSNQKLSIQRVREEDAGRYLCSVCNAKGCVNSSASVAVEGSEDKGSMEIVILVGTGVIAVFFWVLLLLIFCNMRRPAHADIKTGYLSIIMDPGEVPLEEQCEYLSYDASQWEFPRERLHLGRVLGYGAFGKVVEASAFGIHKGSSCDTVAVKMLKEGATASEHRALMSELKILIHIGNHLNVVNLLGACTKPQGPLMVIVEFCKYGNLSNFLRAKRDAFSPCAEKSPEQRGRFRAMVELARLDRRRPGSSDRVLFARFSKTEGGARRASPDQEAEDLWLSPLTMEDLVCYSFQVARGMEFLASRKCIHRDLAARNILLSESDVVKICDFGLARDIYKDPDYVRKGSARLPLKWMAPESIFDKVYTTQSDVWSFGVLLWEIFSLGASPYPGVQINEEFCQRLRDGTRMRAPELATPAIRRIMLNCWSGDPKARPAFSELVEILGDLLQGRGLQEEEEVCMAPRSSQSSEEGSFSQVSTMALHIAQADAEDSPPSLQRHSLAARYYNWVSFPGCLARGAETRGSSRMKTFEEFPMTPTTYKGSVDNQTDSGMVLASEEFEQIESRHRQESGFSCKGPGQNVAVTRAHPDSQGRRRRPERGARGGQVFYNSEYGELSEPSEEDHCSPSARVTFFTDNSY
c-Kit (D816H), sequence (P10721 26-976 D816H): as the sequence (P10721 26-976) above, with D791H counted along it

## CNC(=O)c1ccccc1Sc1ccc2c(/C=C/c3ccccn3)n[nH]c2c1 [Axitinib, reference compound]
[1]; 40 mg/kg orally twice daily
  median survival time: 41 days
[2]
  expression of angiogenic markers CD31 and CD105: effectively suppressed
  expression of M2 phenotype macrophage marker(s) (CD206): no significant changes

## FC(F)(F)c1ccc(CNc2ccc(Cc3c[nH]c4ncc(Cl)cc34)cn2)cn1 [PLX3397, reference compound]
[3]
  expression of M2 markers CD206 and ARG1: significant decrease

## Cc1cc(NC(=O)c2cccc3cc(-c4cccc5[nH]nc(N)c45)ccc23)ccc1F [SYHA1813, 6-(3-amino-1H-indazol-4-yl)-N-(4-fluoro-3-methylphenyl)-1-naphthamide]
[4]
  phosphorylation of CSF1R and activation of downstream AKT: dramatically blocked
[5]
  IC50: 0.0024 µM
[6]
  SPR binding to CSF1R: robust binding signal
[7]; BALB/c mice
  tumor growth of DBT glioma and tumor weight: suppressed
[7]; IHC
  CD8+ T cells in tumor tissue: dramatically increased
[8]
  phosphorylation of RET in tumor tissue: rarely inhibited
[9]
  IC50: 0.0043 µM
[10]
  IC50: 0.134 µM
[11]
  IC50: 0.163 µM
[12]
  cytotoxicity to cells with high expression of Aurora-B: no apparent cytotoxicity
[13]
  IC50: > 20 µM
[14]; 5 mg once daily, 4 cycles, recurrent anaplastic oligodendrocytoma patient
  Response Assessment in Neuro-Oncology (RANO): stable disease
[14]; 15 mg/day, recurrent GBM (WHO IV) patient, first follow-up
  contrast-enhancement on T1-weighted images and vasogenic edema on FLAIR images: drastic reduction
[3]
  expression of M2 markers CD206 and ARG1: significant decrease
[15]
  neovascularization in chick embryos: significantly inhibited
[16]
  IC50: 0.0028 µM
[1]; 20 mg/kg orally twice daily
  median survival time: 54 days
[1]; 40 mg/kg group, control Day 31
  first death of mice: 43 days
[1]; 40 mg/kg group, control Day 52
  death of the last mouse: 75 days
[1]; 40 mg/kg orally twice daily
  median survival time: 58.5 days
[17]; brain
  Cmax: 1210 ng/g
[17]; plasma
  AUC(0-t): 4540 ng·h/mL
  Cmax: 1420 ng/mL
[18]
  median survival time: prolonged median survival time
[19]
  tumor growth: slightly inhibited
[20]
  IC50: 0.013 µM
[21]
  tumor growth in D283 xenograft: effectively inhibited tumor growth
[22]
  inhibition relative to the control, most of the kinases: less than 80%
[23]
  tube formation of HUVECs: considerably blocked
[2]; 5 mg/kg orally twice daily
  tumor volume reduced: 67.7%
[2]; 10 mg/kg orally twice daily
  tumor volume reduced: 81.0%
[2]; U251, U87MG and D283 xenograft models
  body weight of the animals: not significantly changed
[2]
  expression of angiogenic markers CD31 and CD105: dramatically reduced
  expression of M2 phenotype macrophage marker(s) (CD206): significantly inhibited

## Cn1nnc2c(C(N)=O)ncn2c1=O [TMZ, temozolomide, reference compound]
[21]
  tumor growth in D283 xenograft: dramatically insensitive
